# Reference: the EternaBench riboswitch data
# Tested on: MS2 coat protein
# Assay: apparent Kd, MS2 coat protein; higher = weaker binding; RNA-MaP array; FMN 200 µM where present
# In short: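 Each design was made on Illumina sequencing-chip clusters by stalled E. coli RNA polymerase and titrated with SNAP-549-labelled MS2 coat protein from 0.7 or 1.5 nM, doubling to 3 µM, in the absence and then the presence of constant ligand. The buffer was 100 mM Tris-HCl pH 7.5, 80 mM KCl, 4 mM MgCl2, BSA, DTT, yeast tRNA and Tween-20. The apparent Kd is the median of filtered per-cluster fits of binding curves, with green signal normalised to red-channel RNA signal and control-cluster median Fmax.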
# [1] = designed as: OFF switch for flavin mononucleotide, no ligand
# [2] = ligand present: flavin mononucleotide, designed as: OFF switch for flavin mononucleotide
# [3] = designed as: ON switch for flavin mononucleotide, no ligand
# [4] = ligand present: flavin mononucleotide, designed as: ON switch for flavin mononucleotide
Sequence,apparent Kd [1],apparent Kd [2],apparent Kd [3],apparent Kd [4]
UUGUUCUGAGGAUAUACAUGAGGAUCACCCAUGUGUUUCUGCUUGGUGUCUUGCGAAUGUAGAAGGCUGUUCUC,37.5 nM,40.2 nM,,
CUGAUGUGAGGAUAUCGGGCUACAGGCCUGCUGCUAGCAAACGAGAAGGCACAUGAGGAUCACCCAUGUGAUAG,15.9 nM,35.1 nM,,
AAACUGGAGGACAAGGAUAUGUGCUCUACGACAUGAGGAUCACCCAUGUGAGACGUAGUAGUGAAACAGAAGGUGUCCUAUUGUA,,,20.1 nM,11.6 nM
UGCAGACGAGGAUAUGAUCAAUAAUACAUGAGGAUCACCCAUGUAAUACUGAUCCAUGGAUCAGAAGGCGUCUGCU,16.2 nM,24.6 nM,,
AAUAACAGAGGAUAUACUAUUUUAUGUAUUUAUUAUUUUGAACAUGAGGAUCACCCAUGUAGAAGGCUGAAUGA,26.4 nM,22 nM,,
GGUACCAUGUAGAAGGCAGAUCUGAUUCAGAUCUGAGGAUAUACAUGAGGAUCACCCAUGUAAAGGCACCGCACGAGAGUGCAA,32.4 nM,108 nM,,
CUGUAGAUAUCAGGAUAUCUAUUUCCUACAUGAGGAUCACCCAUGUAGGUGAUCACCCAAGUAAAGGAGAAGGGAUAUCUAUAG,,,65 nM,23.2 nM
GGAUCAUAUGUUAGGAUAUGCUGGACCUUGGUUCAGCAGAAGGGACAUGAGGAUCACCCAUGUCAUGUCGAUCC,21 nM,22.3 nM,,
AUAUGAUAGAUAGGAUAUACUGAGGUUGAAUGGGUAGAAGGAUCGAUAGGGAAGAAUACAUGAGGAUCACCCAUGUUGUGGAUU,,,76.9 nM,57.8 nM
GAGUAGUUGAAAGGAUAUGCAUUGUUAUAGAAUGCAGAAGGUUCUAACAUGAGGAUCACCCAUGUAGGACUAUUCCUGUGUAUC,,,12.1 nM,9.82 nM
UUAAAGGCAGGAUAUACAUUUUUUUUAUUAUCCUCAUUAUUACAUGAGGAUCACCCAUGUAGAAGGGCCAAAUU,81.7 nM,54.1 nM,,
GUCAGCUCGUGAGGAUAUACAACACUGCUUCGGCAGUGUAUUAAGAUCACAUGAGGAUCACCCAUGUAGAAGGCACGCGCUGAU,12.9 nM,292 nM,,
UGAGCAUCAGGAUAUACGUGACGACCGUGAGGUCGAAGGUUACAUGAGGAUCACCCAUGUAGAAGGGAUGUUCU,26.5 nM,57.9 nM,,
AGCAUUGCUUAGAAGGGAAAUUUAUAAUUUAAUUCAGGAUAUAGAUACAGUACAACAUGAGGACAUGAGGAUCACCCAUGUAUA,,,25.8 nM,19.3 nM
GCGAAUUAGUGAGGAUAUACAUAAUUUAAAACUGUAGAAGGCACAAUCCUCAAGACAUGAGGAUCACCCAUGUGGUAUUACGCU,138 nM,861 nM,,
ACUGUCCGAGAGAAGGGAACAUGAGGAUCACCCAUGUUACCUCACCUGGUGACGGAACUCCAAGUUCAGGAUAUCUCGGGCGGC,5.14 nM,7.59 nM,,
UUUAUGUAAGGAUAUGCGGGCGGGCGUGAAAAUGUUUGUUUGUAGAAGGUACAUGAGGAUCACCCAUGUAGUGG,145 nM,201 nM,,
GGGUACAUGAGGAUCACCCAUGUAACGUGGAUAAGCUAUAAUAGAAGGAUAAGAGGAGAUGAGGUAUAGGAUAUAUCAUGGGUG,42.6 nM,17.1 nM,,
UUGUUAUAUGUAGGAUAUGCGUAUUAUUGUUAUGCAGAAGGACAUGAGGAUCACCCAUGUAUAUUAUUGUUAUAUAUUAUAUAU,25.7 nM,66.5 nM,,
UCAUGAUGGAAGAAGGGAGUCGUGCAUGACAACUCAGGAUAUUUCACAUGAGGAUCACCCAUGUCGAAGUAACAAUGUUGAUCA,16.2 nM,56.6 nM,,
CCCUAAUAUCGAGGAUAUGUCUAGACACAUGAGGAUCACCCAUGUAUGUGUAUAGAAGGCGAUAUUAACAGCAUGUUACAUGGG,,,315 nM,101 nM
ACACCGUCAGGAUAUUGGAAGACACCCAGGAGGGUGCCUUUCGAGAAGGGACAUGAGGAUCACCCAUGUGCAGU,27.9 nM,58.6 nM,,
CAGUACUGAGGAUAUACAUGAGGAUCACCCAUGUUUUCCAGCUAGGAUACUAGCAAAUGUAGAAGGCAGUACUG,25.1 nM,249 nM,,
GUCAGCUCGUGAGGAUAUACAACACUUCUUCGGCAGUGUAUUAAGAUCACAUGAGGAUCACCCAUGUAGAAGGCACGAGCUGAU,14.1 nM,231 nM,,

Sequence,apparent Kd [1],apparent Kd [2],apparent Kd [3],apparent Kd [4]
AGAUGGUGAUGUUAUCUUCGUCGGACAUGAGGAUCACCCAUGUAGGAUAUGCUACUCAAAGAGUAGCAGAAGGACAUGUAUCUU,119 nM,896 nM,,
AAUUUACAUGAGGAUCACCCAUGUCAGGAUAUGGUUUUAUUUUUUUCUUUUCUUGAUUCCAGAAGGGACAGCUA,127 nM,68.3 nM,,
UUGGCAUCGUAGAAGGGUGACAUGAGGAUCACCCAUGUGAUGAUAUUUCUCGAGAUAUGUUGUCCAUAGGAUAUACGAGCGAAC,,,80.9 nM,18.4 nM
GCUGGACGAGGAUAUGCAAUCGUGCUUCGGCACGUAAGAUCACAUGAGGAUCACCCAUGUAGAAGGUGUCCAGC,17.9 nM,30.2 nM,,
UAGAUGGGAGGAUAUACGUAGAUACAGAUUCAUGUAGUGCUACAUGAGGAUCACCCAUGUAGAAGGCCCGUCUU,39.4 nM,330 nM,,
GGAUCGAAAGUGAGGAUAUGCUGGUCCUUGGAUCAGCAGAAGGCACAUGAGGAUCACCCAUGUGAUUUCGAUCC,16.6 nM,25 nM,,
GCUGCAUAGGCAGGAUAUGCAACAAUUAGAAUAAAAUAUAACUAAUUGACAUGAGGAUCACCCAUGUAGAAGGGCCUGUGCAGU,21.1 nM,19.6 nM,,
GUAAAGUGAGGAUAUGGUAAAUUAAUUAUUAAUUAAUUAAUCCAGAAGGCACAUGAGGAUCACCCAUGUAAUUG,,39.1 nM,,
UUGGUGUACGUAGGAUAUGUAGGAUAUUCCUACAUGAGGAUCACCCAUGUAUGCAUGGAAGAAGGACAGAAGGACGUGCACCAU,,,203 nM,14 nM
GCAGCGCAUGUAGGAUAUCGGUCAGUUUCUGAUCGAGAAGGACAUGAGGAUCACCCAUGUAAAUUACCGACUUUGUCGGGCUGC,10.2 nM,39.2 nM,,
CCGACGAAAGUCGAACGAUGUAGCAGAAGGACAUGAGGAUCACCCAUGUCAGCUGUAACAGCCAUGUAGGAUAUGCUACAUCGG,4.44 nM,5.53 nM,,
AAAAAACAAGGAUAUACGCAGGAGGGUUGUCUUAAUUUUUGACAUGAGGAUCACCCAUGUAGAAGGUGUUAAAA,237 nM,507 nM,,
AUCAGUUCGUCAGGAUAUACGUCACUGCGUCAGCAGUGUGGUAAGAUCACAUGAGGAUCACCCAUGUAGAAGGGACGAGCUGAU,14 nM,214 nM,,
AAAACUUCAGAGAAGGACCCAUCGGCGAGAUGGGUAGGAUAUCUGACUUGAGGUGUCCUGACAUGAGGAUCACCCAUGUAUAAA,418 nM,61.4 nM,,
UUAGUUUUGCAAGGAUAUGUUUAUUUAUAGUUGCCUCUUACAUGAGGAUCACCCAUGUUUUACUUACAGAAGGUGCAAUGAUUU,165 nM,416 nM,,
CAGGACCUUGAGGAUAUGUGACGAUUAUCGUUCAUAGAAGGUAAGACAUGAGGAUCACCCAUGUCCUGGCAUAA,15.1 nM,15.1 nM,,
GGAAAUCAUGUAGGAUAUGCAUGGCGAAGCUACGCAGAAGGACAUGAGGAUCACCCAUGUGCUAGCUACCGGAUACGGUGGCAA,78.8 nM,288 nM,,
AGCUAGUCAGGAUAUACGAACAUGUCAAAAGACGUGAAGGGACAUGAGGAUCACCCAUGUAGAAGGGACUAGCC,26.7 nM,170 nM,,
GGAUUUGUUCCAAUUUCGGUGAGUAAGGAUAUGCAUGGCAUACAUGAGGAUCACCCAUGUUGUCGGCAGAAGGUGCCACAACGU,,,59.4 nM,15.2 nM
UUACUAUCACAGAAGGGUGGAUAGUAUAUAGACGCAGGAUAUGUGACAUGAGGAUCACCCAUGUUUCACCGGCAUGAGGAUCAA,11.4 nM,15.3 nM,,
GGACGUCACAUUUACAUGAGGAUCACCCAUGUCAAAAGACAUGAGGAUAUGGAUGCGAAACGCAUCCAGAAGGCAUGGACGUCC,,,286 nM,27.8 nM
GGCGAACAGGCUAACAUGAGGAUCACCCAUGUGGACUCAUGGUAGGAUAUCGGGAAGGAGGAAACCGAGAAGGGCCGGUGAGCA,,,202 nM,43.6 nM
ACCGUUGAAGCAGGAUAUUACAGCGCCAGCGUGUAAGAAGGGCUUCAACAUGAGGAUCACCCAUGUUGGAGUACCUCAAAAGUG,5.14 nM,31.4 nM,,
AGCGAACAGGCUAACAUGAGGAUCACCCAUGUGGACUCAUGGUAGGAUAUCGGGAAGGAGGAAACCGAGAAGGGCCGGUGAGCU,,,254 nM,62.8 nM
